Measured values as given in ChEMBL document CHEMBL2390870, “Coumarin chalcone fibrates: a new structural class of lipid lowering agents” (2013).
Activity calls are given as the source filed them. The rule behind the calls is not given here.

Tests used:
[1] = system: Rattus norvegicus; experiment: Antihyperlipidemic activity in triton WR-1339-induced Charles-Foster rat assessed as increase in post heparin lipolytic activity at 100 mg/kg, po after 18 hrs by spectrophotometric analysis relative to control; assay type: functional
Outline: (§1)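 Triton WR-1339 400 mg/kg i.p. in male Charles Foster rats (six per group), with test agent in 0.2% gum acacia given orally at the same time. Post-heparin plasma lipolytic activity read after 18 h as nmol free fatty acids formed/h/ml plasma; percent change; mean ± SD; t-test.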

[2] = system: Rattus norvegicus; experiment: Antihyperlipidemic activity in triton WR-1339-induced Charles-Foster rat assessed as decrease in plasma triglyceride level at 100 mg/kg, po after 18 hrs relative to control; assay type: functional; parameters: scale not given: the % may be the effect or the level left
Outline: (§2)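 Male adult Charles Foster rats (200–225 g), six per group; hyperlipidemia induced by triton WR-1339 400 mg/kg i.p.; test agent macerated with 0.2% w/v gum acacia in water and given orally at the same time, with diet withdrawn; vehicle to controls. After 18 h, plasma was obtained by centrifugation at 2500 g, 4 °C, 10 min and diluted 1:3 in saline. Mean ± SD; Student's t-test.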

[3] = system: Rattus norvegicus; experiment: Antihyperlipidemic activity in triton WR-1339-induced Charles-Foster rat assessed as decrease in plasma phospholipid level at 100 mg/kg, po after 18 hrs relative to control; assay type: functional; parameters: scale not given: the % may be the effect or the level left; outline: as §2
[4] = system: Rattus norvegicus; experiment: Antihyperlipidemic activity in triton WR-1339-induced Charles-Foster rat assessed as decrease in plasma total cholesterol level at 100 mg/kg, po after 18 hrs relative to control; assay type: functional; parameters: scale not given: the % may be the effect or the level left; outline: as §2
[5] = system: Rattus norvegicus; experiment: Antihyperlipidemic activity in triton WR-1339-induced Charles-Foster rat assessed as increase in liver lipoprotein lipase activity at 100 mg/kg, po after 18 hrs; assay type: functional, organism-based; parameters: dose 100 mg/kg
[6] = system: Rattus norvegicus; experiment: Antihyperlipidemic activity in triton WR-1339-induced Charles-Foster rat assessed as increase in plasma HDL level at 100 mg/kg, po after 18 hrs; assay type: functional, organism-based; parameters: dose 100 mg/kg; outline: as §2
[7] = system: Rattus norvegicus; experiment: Antihyperlipidemic activity in triton WR-1339-induced Charles-Foster rat assessed as decrease in plasma LDL level at 100 mg/kg, po after 18 hrs; assay type: functional, organism-based; parameters: dose 100 mg/kg; outline: as §2
[8] = system: Rattus norvegicus; experiment: Antihyperlipidemic activity in triton WR-1339-induced Charles-Foster rat assessed as decrease in plasma VLDL level at 100 mg/kg, po after 18 hrs; assay type: functional, organism-based; parameters: dose 100 mg/kg; outline: as §2
[9] = system: Rattus norvegicus; experiment: Antihyperlipidemic activity in triton WR-1339-induced Charles-Foster rat assessed as increase in post heparin lipolytic activity at 200 mg/kg, po after 18 hrs by spectrophotometric analysis relative to control; assay type: functional; outline: as §1
[10] = system: Rattus norvegicus; experiment: Antihyperlipidemic activity in triton WR-1339-induced Charles-Foster rat assessed as increase in post heparin lipolytic activity at 50 mg/kg, po after 18 hrs by spectrophotometric analysis relative to control; assay type: functional; outline: as §1
[11] = system: Rattus norvegicus; experiment: Antihyperlipidemic activity in triton WR-1339-induced Charles-Foster rat assessed as decrease in plasma triglyceride level at 200 mg/kg, po after 18 hrs relative to control; assay type: functional; parameters: scale not given: the % may be the effect or the level left; outline: as §2
[12] = system: Rattus norvegicus; experiment: Antihyperlipidemic activity in triton WR-1339-induced Charles-Foster rat assessed as decrease in plasma phospholipid level at 200 mg/kg, po after 18 hrs relative to control; assay type: functional; parameters: scale not given: the % may be the effect or the level left; outline: as §2
[13] = system: Rattus norvegicus; experiment: Antihyperlipidemic activity in triton WR-1339-induced Charles-Foster rat assessed as decrease in plasma total cholesterol level at 200 mg/kg, po after 18 hrs relative to control; assay type: functional; parameters: scale not given: the % may be the effect or the level left; outline: as §2
[14] = system: Rattus norvegicus; experiment: Antihyperlipidemic activity in triton WR-1339-induced Charles-Foster rat assessed as decrease in plasma triglyceride level at 50 mg/kg, po after 18 hrs relative to control; assay type: functional; parameters: scale not given: the % may be the effect or the level left; outline: as §2
[15] = system: Rattus norvegicus; experiment: Antihyperlipidemic activity in triton WR-1339-induced Charles-Foster rat assessed as decrease in plasma phospholipid level at 50 mg/kg, po after 18 hrs relative to control; assay type: functional; parameters: scale not given: the % may be the effect or the level left; outline: as §2
[16] = system: Rattus norvegicus; experiment: Antihyperlipidemic activity in triton WR-1339-induced Charles-Foster rat assessed as decrease in plasma total cholesterol level at 50 mg/kg, po after 18 hrs relative to control; assay type: functional; parameters: scale not given: the % may be the effect or the level left; outline: as §2

| SMILES | Activity [1] [%] | Activity [2] [%] | Activity [3] [%] | Activity [4] [%] | further results |
| --- | --- | --- | --- | --- | --- |
| CCOC(=O)COc1ccc(C(=O)/C=C/c2cc(C(C)(C)C)c3oc(=O)c(C(=O)OCC)cc3c2)cc1 | 5 | 11 | 11 | 13 |  |
| CCOC(=O)c1cc2cc(/C=C/C(=O)c3ccc(OC(C)C(=O)OCC)cc3)cc(C(C)CC)c2oc1=O (stereo unspecified) | 5 | 9 | 9 | 10 |  |
| CCOC(=O)COc1ccc(C(=O)/C=C/c2cc(C)c3oc(=O)c(C(=O)OCC)cc3c2)cc1 | 2 | 8 | 8 | 6 |  |
| CCOC(=O)C(C)Oc1ccc(C(=O)/C=C/c2cc(C=O)c(O)c(C(C)CC)c2)cc1 (stereo unspecified) | 5 | 11 | 11 | 13 |  |
| CC(C)c1cc(/C=C/C(=O)c2ccc(OCC(=O)O)cc2)cc2cc(C(=O)O)c(=O)oc12 | 3 | 8 | 7 | 9 |  |
| Cc1cc(/C=C/C(=O)c2ccc(OC(C)C(=O)O)cc2)cc2cc(C(=O)O)c(=O)oc12 (stereo unspecified) | 17 | 25 | 24 | 26 | Activity [5]: Active; Activity [6]: Active; Activity [7]: Active; Activity [8]: Active; Activity [9]: 17%; Activity [10]: 12%; Activity [11]: 26%; Activity [12]: 24%; Activity [13]: 27%; Activity [14]: 14%; Activity [15]: 15%; Activity [16]: 16% |
| CCOC(=O)c1cc2cc(/C=C/C(=O)c3ccc(OC(C)(C)C(=O)OCC)cc3)cc(C(C)CC)c2oc1=O (stereo unspecified) | 15 | 23 | 23 | 22 | Activity [9]: 15%; Activity [10]: 13%; Activity [11]: 25%; Activity [12]: 24%; Activity [13]: 23%; Activity [14]: 16%; Activity [15]: 16%; Activity [16]: 18% |
| CCOC(=O)CCCOc1ccc(C(=O)/C=C/c2cc(C(C)(C)C)c3oc(=O)c(C(=O)OCC)cc3c2)cc1 | 5 | 11 | 11 | 12 |  |
| CCC(C)c1cc(/C=C/C(=O)c2ccc(OC(C)(C)C(=O)O)cc2)cc2cc(C(=O)O)c(=O)oc12 (stereo unspecified) | 4 | 9 | 8 | 8 |  |
| CCOC(=O)c1cc2cc(/C=C/C(=O)c3ccc(OC(C)C(=O)OCC)cc3)cc(C)c2oc1=O (stereo unspecified) | 6 | 11 | 12 | 10 |  |
| CCOC(=O)C(C)Oc1ccc(C(=O)/C=C/c2cc(C)c(O)c(C=O)c2)cc1 (stereo unspecified) | 6 | 11 | 13 | 12 |  |
| CCOC(=O)c1cc2cc(/C=C/C(=O)c3ccc(OC(CC)C(=O)OCC)cc3)cc(C)c2oc1=O (stereo unspecified) | 10 | 14 | 15 | 14 |  |
| Cc1ccc(C)c(OCCCC(C)(C)C(=O)O)c1 [GEMFIBROZIL] | 19 | 33 | 30 | 32 |  |
| CCOC(=O)CCCOc1ccc(C(=O)/C=C/c2cc(C)c3oc(=O)c(C(=O)OCC)cc3c2)cc1 | 12 | 16 | 17 | 19 |  |
| CCOC(=O)COc1ccc(C(=O)/C=C/c2cc(C(C)C)c3oc(=O)c(C(=O)OCC)cc3c2)cc1 | 15 | 22 | 20 | 21 |  |
| CCOC(=O)CCCOc1ccc(C(=O)/C=C/c2cc(C(C)CC)c3oc(=O)c(C(=O)OCC)cc3c2)cc1 (stereo unspecified) | 7 | 12 | 12 | 13 |  |
| CCOC(=O)c1cc2cc(/C=C/C(=O)c3ccc(OC(C)(C)C(=O)OCC)cc3)cc(C)c2oc1=O | 5 | 8 | 10 | 10 |  |
| CCC(C)c1cc(/C=C/C(=O)c2ccc(OCC(=O)O)cc2)cc2cc(C(=O)O)c(=O)oc12 (stereo unspecified) | 3 | 9 | 9 | 8 |  |
| CCOC(=O)COc1ccc(C(=O)/C=C/c2cc(C(C)CC)c3oc(=O)c(C(=O)OCC)cc3c2)cc1 (stereo unspecified) | 8 | 11 | 12 | 11 |  |
